Our source for the IC50 and inhibition values is ChEMBL document CHEMBL5252634, “Design, synthesis and in vitro cytotoxicity evaluation of indolo-pyrazoles grafted with thiazolidinone as tubulin polymerization inhibitors” (RSC Med Chem, 2023).

For orientation: IC50 means the midpoint of a concentration-inhibition curve. In general, inhibition refers to how much of the control response was suppressed.

Data set [1] concerns HCT-116. Kind of data set: Cytotoxicity against human HCT-116 cells assessed as reduction in cell viability measured after 48 hrs by MTT assay. The format is functional, cell-based. Particulars: HCT-116, 48 h. In short, it runs like this:
(§1)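 Cells kept in medium with 10% FBS and 1% antibiotic–antimycotic at 37 °C, 5% CO2. Seeded at 3000–4000 cells/well, grown overnight, then given fresh medium with a range of concentrations (diluted from 10 mM DMSO stocks) for 48 h. MTT (0.5 mg/mL) added for 3–4 h at 37 °C. Formazan dissolved in DMSO and absorbance read at 570 nm.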
For orientation: Tetrazolium dyes change colour on reduction, which living cells bring about.

The subject of data set [2] is B16-F10. Kind of data set: Cytotoxicity against mouse B16-F10 cells assessed as reduction in cell viability measured after 48 hrs by MTT assay. The format is functional, cell-based. The conditions noted are these: B16-F10, 48 h. An outline of the steps: as §1
Data set [3] deals with A549. Nature of the data set: Cytotoxicity against human A549 cells assessed as reduction in cell viability measured after 48 hrs by MTT assay. The class given is functional, cell-based. The conditions noted are these: A549, 48 h. In short, it runs like this:
as §1

Data set [4] relates to SK-MEL-28. Nature of the data set: Cytotoxicity against human SK-MEL-28 cells assessed as reduction in cell viability measured after 48 hrs by MTT assay. The format is functional, cell-based. Particulars: SK-MEL-28, 48 h. An outline of the steps:
as §1

The nature of data set [5]: Cytotoxicity against human BEAS-2B cells assessed as reduction in cell viability measured after 48 hrs by MTT assay. The format is toxicity, cell-based. In short, it runs like this:
as §1

For data set [6], the target named is Tubulin (Homo sapiens) (UniProt P68371+Q9H4B7+P0DPH7+P68366+Q13509+Q71U36+P04350+Q3ZCM7+P07437+P68363+Q9BQE3+Q6PEY2+Q13885+Q9BVA1+Q9BUF5). Kind of data set: Inhibition of tubulin polymerization (unknown origin) at 3 uM measured after 1 hr relative to control. The class given is protein-complex assay. An outline of the steps:
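Fluorescence-based tubulin polymerization kit: tubulin, GTP and tubulin glycerol buffer mixed and added to compound (from 10x stocks), enhancer and inhibitor reference standards, and blanks in a plate prewarmed to 37 °C. Read kinetically for 1 h at ex 360/em 450 nm.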

As to `CCn1cc(-c2cc(/N=C3/NC(=O)CS3)n(-c3ccc(Cl)cc3)n2)c2ccccc21`, the IC50 in data set [1] is 37.9 µM; in data set [2], above 50 µM; in data set [3], 38.7 µM; in data set [4], 29.7 µM. In addition, the IC50 at 48 h in data set [5] is above 50 µM.
Take `CCn1cc(-c2cc(/N=C3/NC(=O)CS3)n(-c3ccc(Cl)cc3)n2)c2cc(OC)ccc21`: the IC50 was above 50 µM in data set [1], 14.2 µM in data set [2], 48.1 µM in data set [3] and above 50 µM in data set [4]. Moreover, the IC50 at 48 h in data set [5] was above 50 µM.
On to `COc1ccc2c(c1)c(-c1cc(/N=C3/NC(=O)CS3)n(-c3cccc(Cl)c3)n1)cn2C`, for which the IC50 in data set [1] is 22.2 µM; in data set [2], 23.4 µM; in data set [3], above 50 µM; in data set [4], above 50 µM.
Turning to `CCn1cc(-c2cc(/N=C3/NC(=O)CS3)n(-c3ccc(C#N)cc3)n2)c2ccccc21`, the IC50 in data set [1] is above 50 µM; in data set [2] it was 18.6 µM; in data set [3] it was 39.2 µM; in data set [4] it was 25 µM. Moreover, in data set [5], the half-maximal inhibitory concentration (IC50) at 48 h was above 50 µM.
On to `N#Cc1ccc(-n2nc(-c3cn(Cc4ccccc4)c4ccccc34)cc2/N=C2/NC(=O)CS2)cc1`, for which the IC50 was 33.1 µM in data set [1], above 50 µM in data set [2], 22.3 µM in data set [3] and above 50 µM in data set [4].
On to `Cn1cc(-c2cc(/N=C3/NC(=O)CS3)n(-c3ccc(Cl)cc3)n2)c2cc(Br)ccc21`, for which the IC50 in data set [1] is 13.5 µM; in data set [2] it was 11.3 µM; in data set [3] it was 19.2 µM; in data set [4], 26.9 µM. Also, the IC50 at 48 h in data set [5] is above 50 µM.
On to `CCn1cc(-c2cc(/N=C3/NC(=O)CS3)n(-c3cccc(Cl)c3)n2)c2cc(Br)ccc21`, for which the IC50 in data set [1] was above 50 µM; in data set [2] it was above 50 µM; in data set [3], above 50 µM; in data set [4], 31.4 µM.
On to `CCc1ccccc1-n1nc(-c2c[nH]c3ccccc23)cc1/N=C1/NC(=O)CS1`, for which the IC50 came to 36.8 µM in data set [1], 18.5 µM in data set [2], 25.3 µM in data set [3] and 23.2 µM in data set [4]. Besides, the IC50 at 48 h in data set [5] was determined as 14.8 µM.
The corresponding values for `CCc1ccccc1-n1nc(-c2cn(Cc3ccccc3)c3ccccc23)cc1/N=C1/NC(=O)CS1` are 35.8 µM, above 50 µM, 36.5 µM, 33.8 µM and 27.4 µM.
For the molecule `CCc1ccccc1-n1nc(-c2cn(CC)c3ccc(Br)cc23)cc1/N=C1/NC(=O)CS1`, the IC50 was above 50 µM in data set [1], above 50 µM in data set [2], 33.9 µM in data set [3] and 34.3 µM in data set [4].
Regarding `CCc1ccccc1-n1nc(-c2cn(C)c3ccc(Br)cc23)cc1/N=C1/NC(=O)CS1`, the IC50 in data set [1], in data set [2], in data set [3] and in data set [4] was above 50 µM in each case.
As for `Cn1cc(-c2cc(/N=C3/NC(=O)CS3)n(-c3cccc(Cl)c3)n2)c2cc(Br)ccc21`, the IC50 amounted to 20.7 µM in data set [1], 26 µM in data set [2], 32.8 µM in data set [3] and 17 µM in data set [4].
As to `CCn1cc(-c2cc(/N=C3/NC(=O)CS3)n(-c3cccc(Cl)c3)n2)c2ccccc21`, the IC50 in data set [1] was above 50 µM; in data set [2], 21.2 µM; in data set [3] it was 26 µM; in data set [4], 26 µM.
As for `O=C1CS/C(=N\c2cc(-c3c[nH]c4ccccc34)nn2-c2ccccc2)N1`, the IC50 in data set [1] is above 50 µM; in data set [2] it was above 50 µM; in data set [3], 22.5 µM; in data set [4], 34 µM. Besides, the IC50 at 48 h in data set [5] is above 50 µM.
For `COc1ccc2[nH]cc(-c3cc(/N=C4/NC(=O)CS4)n(-c4cccc(Cl)c4)n3)c2c1`, the IC50 in data set [1] is 10.8 µM; in data set [2], above 50 µM; in data set [3], 22.6 µM; in data set [4], 6.22 µM. In addition, the IC50 at 48 h in data set [5] was 21.7 µM.
As for `CCc1ccccc1-n1nc(-c2cn(C)c3ccc(OC)cc23)cc1/N=C1/NC(=O)CS1`, the IC50 was 34.1 µM in data set [1], above 50 µM in data set [2], above 50 µM in data set [3] and 28 µM in data set [4]. The IC50 at 48 h in data set [5] was above 50 µM.
In the case of `CCc1ccccc1-n1nc(-c2cn(CC)c3ccccc23)cc1/N=C1/NC(=O)CS1`, the IC50 in data set [1] is 19.8 µM; in data set [2] it was above 50 µM; in data set [3], 33 µM; in data set [4], above 50 µM.
On to `Cn1cc(-c2cc(/N=C3/NC(=O)CS3)n(-c3ccc(Cl)cc3)n2)c2ccccc21`, for which the IC50 was above 50 µM in data set [1], above 50 µM in data set [2], 30.2 µM in data set [3] and above 50 µM in data set [4].
`O=C1CS/C(=N\c2cc(-c3cn(Cc4ccccc4)c4ccccc34)nn2-c2cccc(Cl)c2)N1`: the IC50 in data set [1], in data set [2], in data set [3] and in data set [4] was above 50 µM throughout. Moreover, the half-inhibitory concentration (IC50) at 48 h in data set [5] was above 50 µM.
As to `Cn1cc(-c2cc(/N=C3/NC(=O)CS3)n(-c3ccc(C#N)cc3)n2)c2ccccc21`, the IC50 in data set [1] is 25.1 µM; in data set [2], above 50 µM; in data set [3], 37.2 µM; in data set [4] it was 22.7 µM.
Regarding `CCc1ccccc1-n1nc(-c2c[nH]c3ccc(OC)cc23)cc1/N=C1/NC(=O)CS1`, the 50% inhibitory concentration (IC50) in data set [1] is 18 µM; in data set [2] it was 10.8 µM; in data set [3], 25.8 µM; in data set [4] it was above 50 µM. The IC50 at 48 h in data set [5] was 32 µM.
In turn, `CC(=O)O[C@H]1C(=O)[C@@]2(C)[C@H]([C@H](OC(=O)c3ccccc3)[C@]3(O)C[C@H](OC(=O)[C@H](O)[C@@H](NC(=O)c4ccccc4)c4ccccc4)C(C)=C1C3(C)C)[C@]1(OC(C)=O)CO[C@@H]1C[C@@H]2O` had an inhibition in data set [6] of 60%.
Regarding `COc1ccc2[nH]cc(-c3cc(/N=C4/NC(=O)CS4)n(-c4ccc(Cl)cc4)n3)c2c1`, the IC50 in data set [1] was 11.2 µM; in data set [2], 39.4 µM; in data set [3], 20.9 µM; in data set [4], 11.3 µM.
As to `CCn1cc(-c2cc(/N=C3/NC(=O)CS3)n(-c3ccc(Cl)cc3)n2)c2cc(Br)ccc21`, the IC50 in data set [1] is above 50 µM; in data set [2], 18.4 µM; in data set [3] it was 33.7 µM; in data set [4], 24.9 µM.
The corresponding values for `CCn1cc(-c2cc(/N=C3/NC(=O)CS3)n(-c3ccc(C#N)cc3)n2)c2cc(Br)ccc21` are above 50 µM, 11 µM, 36.6 µM and 32.1 µM.
In the case of `O=C1CS/C(=N\c2cc(-c3c[nH]c4ccccc34)nn2-c2ccc(Cl)cc2)N1`, the IC50 was 13.8 µM in data set [1], above 50 µM in data set [2], 16.4 µM in data set [3] and 12.8 µM in data set [4].
For `CCc1ccccc1-n1nc(-c2cn(C)c3ccccc23)cc1/N=C1/NC(=O)CS1`, in that order: above 50 µM, above 50 µM, 39.1 µM and 49.9 µM.
For `CCn1cc(-c2cc(/N=C3/NC(=O)CS3)n(-c3cccc(Cl)c3)n2)c2cc(OC)ccc21`, in that order: 14.8 µM, 36.4 µM, 16.9 µM and above 50 µM.
The corresponding values for `COc1ccc2c(c1)c(-c1cc(/N=C3/NC(=O)CS3)n(-c3ccc(Cl)cc3)n1)cn2Cc1ccccc1` are above 50 µM, above 50 µM, above 50 µM and above 50 µM.
With `N#Cc1ccc(-n2nc(-c3c[nH]c4ccccc34)cc2/N=C2/NC(=O)CS2)cc1`, the IC50 was above 50 µM in data set [1], above 50 µM in data set [2], 34 µM in data set [3] and 25.4 µM in data set [4].
As for `Cn1cc(-c2cc(/N=C3/NC(=O)CS3)n(-c3ccc(C#N)cc3)n2)c2cc(Br)ccc21`, the IC50 in data set [1] was 37.3 µM; in data set [2] it was 10.6 µM; in data set [3], above 50 µM; in data set [4], above 50 µM.
With `CCc1ccccc1-n1nc(-c2cn(CC)c3ccc(OC)cc23)cc1/N=C1/NC(=O)CS1`, the IC50 in data set [1] was 45.8 µM; in data set [2], above 50 µM; in data set [3], 24.2 µM; in data set [4], 26.8 µM.
The corresponding values for `Cn1cc(-c2cc(/N=C3/NC(=O)CS3)n(-c3cccc(Cl)c3)n2)c2ccccc21` are 23.6 µM, above 50 µM, 22.9 µM and 26.1 µM.
For `O=C1CS/C(=N\c2cc(-c3cn(Cc4ccccc4)c4ccccc34)nn2-c2ccc(Cl)cc2)N1`, in that order: above 50 µM, above 50 µM, 46.4 µM and above 50 µM.
